Reference: ChEMBL document CHEMBL3120084, “Structure-function relationships of Nile blue (EtNBS) derivatives as antimicrobial photosensitizers” (Eur J Med Chem, 2014)
Active and inactive are the calls of the source. The calls are words filed in the database; no cut-off is given here.

Key:
Escherichia coli [1] = assay: Drug uptake in Escherichia coli ATCC 53868 incubated for 10 mins in dark by fluorescence analysis; format: ADME, organism-based; conditions: in vivo
Summary of the method: (§1)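 Cells (10^8/ml) held with compound at 0.05-10 μM for 10 min in dark at room temperature. They were then pelleted, washed twice in PBS and lysed in RIPA for 30 min at room temperature. Lysate fluorescence was read at compound-specific wavelengths and converted with per-compound calibration curves. Values were normalized to protein measured by BCA against BSA standards.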

Staphylococcus aureus [2] = assay: Drug uptake in Staphylococcus aureus 8325-4 incubated for 10 mins in dark by fluorescence analysis; format: ADME, organism-based; conditions: in vivo; summary of the method: as §1
[3] = Octanol-phosphate buffered saline partition coefficient, log P of the compound at 100 uM after 30 mins; format: physicochemical
Summary of the method: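 Compound (100 μM) in 1.5 mL octanol plus 1.5 mL PBS, stirred overnight at room temperature, then left 30 min for phases to separate. Each phase was read by absorbance at the compound's peak, undiluted and diluted 1:2 and 1:10. Log10 of the octanol/PBS ratio is reported.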

Acinetobacter baumannii [4] = assay: Drug uptake in Acinetobacter baumannii ATCC 51393 incubated for 10 mins in dark by fluorescence analysis; format: ADME, organism-based; conditions: in vivo; summary of the method: as §1
Enterococcus faecalis [5] = assay: Dark toxicity against Enterococcus faecalis ATCC 29212 at 0.1 to 100 uM after 10 mins; format: organism-based; conditions: in vivo
Summary of the method: (§2)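 Dark controls: 10^8 CFU/ml in PBS with photosensitizer for 10 min at room temperature, no illumination. Solvent controls contained 2% DMA. Viability read as CFU after serial dilution, plating on nutrient agar and 18 h dark incubation at 37°C; triplicate.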

Staphylococcus aureus [6] = assay: Dark toxicity against Staphylococcus aureus 8325-4 at 0.1 to 100 uM after 10 mins; format: organism-based; conditions: in vivo; summary of the method: as §2
Enterococcus faecalis [7] = assay: Antimicrobial activity against Enterococcus faecalis ATCC 29212 assessed as log reduction in bacterial CFU incubated for 10 mins prior to irradiation with 10 J/cm2 of light; format: functional
Summary of the method: (§3)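 Bacteria grown overnight in BHI broth at 37°C with shaking, refreshed 3 h, adjusted to OD600 0.5 (10^8 CFU/ml), pelleted and resuspended in PBS. Suspensions held with photosensitizer (0.1-100 μM, diluted from 5 mM DMA stock) 10 min in dark at room temperature, then 635-nm light at 10 J/cm2 and 50 mW/cm2. Surviving CFU counted by serial dilution on nutrient agar after 18 h at 37°C; triplicates.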

Staphylococcus aureus [8] = assay: Antimicrobial activity against Staphylococcus aureus 8325-4 assessed as log reduction in bacterial CFU incubated for 10 mins prior to irradiation with 10 J/cm2 of light; format: functional; summary of the method: as §3
[9] = Induction of reactive oxygen species generation at 5 uM using singlet oxygen sensor green probe by microplate spectrophotometer analysis in presence of 1 J/cm'2 to 15 J/cm'2 of light; format: physicochemical
Summary of the method: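 Cell-free assay in PBS: compound at 5 μM final with SOSG probe at 5 μM final, 4 wells per group. 635-nm light given in sequential doses of 1 to 15 J/cm2. Fluorescence read in slow kinetic mode at excitation 505 nm and emission 525 nm.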

[10] = Induction of reactive oxygen species generation at 5 uM using hydroxyphenyl-fluorescein probe by microplate spectrophotometer analysis in presence of 1 J/cm'2 to 15 J/cm'2 of light; format: physicochemical
Summary of the method: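 Cell-free assay in PBS: compound at 5 μM final with HPF probe at 5 μM final, 4 wells per group. 635-nm light given in sequential doses of 1 to 15 J/cm2. Fluorescence read in slow kinetic mode at excitation 490 nm and emission 515 nm, 2 nm bandpass.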

Enterococcus faecalis [11] = assay: Drug uptake in Enterococcus faecalis ATCC 29212 incubated for 10 mins in dark by fluorescence analysis; format: ADME, organism-based; conditions: in vivo; summary of the method: as §1
Acinetobacter baumannii [12] = assay: Dark toxicity against Acinetobacter baumannii ATCC 51393 at 0.1 to 100 uM after 10 mins; format: organism-based; conditions: in vivo; summary of the method: as §2
Escherichia coli [13] = assay: Antimicrobial activity against Escherichia coli ATCC 53868 assessed as log reduction in bacterial CFU incubated for 10 mins prior to irradiation with 10 J/cm2 of light; format: functional; summary of the method: as §3
Acinetobacter baumannii [14] = assay: Antimicrobial activity against Acinetobacter baumannii ATCC 51393 assessed as log reduction in bacterial CFU incubated for 10 mins prior to irradiation with 10 J/cm2 of light; format: functional; summary of the method: as §3
Staphylococcus aureus [15] = assay: Dark toxicity against Staphylococcus aureus 8325-4 at 50 uM after 10 mins; format: organism-based; conditions: in vivo; summary of the method: as §2
Escherichia coli [16] = assay: Dark toxicity against Escherichia coli ATCC 53868 at 50 uM after 10 mins; format: organism-based; conditions: in vivo; summary of the method: as §2
Acinetobacter baumannii [17] = assay: Dark toxicity against Acinetobacter baumannii ATCC 51393 at 50 uM after 10 mins; format: organism-based; conditions: in vivo; summary of the method: as §2
Enterococcus faecalis [18] = assay: Dark toxicity against Enterococcus faecalis ATCC 29212 at 50 uM after 10 mins; format: organism-based; conditions: in vivo; summary of the method: as §2
Escherichia coli [19] = assay: Dark toxicity against Escherichia coli ATCC 53868 at 0.1 to 100 uM after 10 mins; format: organism-based; conditions: in vivo; summary of the method: as §2

Structure (SMILES): CC/N=c1/cc2sc3cc(N(CC)CC)ccc3nc-2c2c([N+](=O)[O-])cccc12.Cl
- Drug uptake (Escherichia coli [1]): Active
- Drug uptake (Staphylococcus aureus [2]): Active
- logP at 0.5 h, 100 µM [3]: 2.03
- Drug uptake (Acinetobacter baumannii [4]): Active
- Activity (Enterococcus faecalis [5]): Toxic
- Activity (Staphylococcus aureus [6]): Toxic
- log10cfu (Enterococcus faecalis [7]): 5
- log10cfu (Staphylococcus aureus [8]): 5
- Activity [9]: Active
- Activity [10]: Active
- Drug uptake (Enterococcus faecalis [11]): Active

Structure (SMILES): CCN(CC)c1ccc2nc3c4ccccc4/c(=N\CCNC(=N)N)cc-3sc2c1.Cl.Cl
- Drug uptake (Escherichia coli [1]): Active
- Drug uptake (Staphylococcus aureus [2]): Active
- logP at 0.5 h, 100 µM [3]: 0.49
- Drug uptake (Acinetobacter baumannii [4]): Active
- Activity (Acinetobacter baumannii [12]): Toxic
- Activity (Enterococcus faecalis [5]): Toxic
- Activity (Staphylococcus aureus [6]): Toxic
- log10cfu (Escherichia coli [13]): >5
- log10cfu (Acinetobacter baumannii [14]): >5
- log10cfu (Enterococcus faecalis [7]): >5
- log10cfu (Staphylococcus aureus [8]): >5
- Activity [9]: Active
- Activity [10]: Active
- Drug uptake (Enterococcus faecalis [11]): Active

Structure (SMILES): CC/N=c1/cc2sc3cc(N(CC)CC)ccc3nc-2c2c(N)cccc12.Cl
- Drug uptake (Escherichia coli [1]): Active
- Drug uptake (Staphylococcus aureus [2]): Active
- logP at 0.5 h, 100 µM [3]: 1.77
- Drug uptake (Acinetobacter baumannii [4]): Active
- log10cfu (Staphylococcus aureus [8]): <3
- Activity [9]: Active
- Activity [10]: Active
- Drug uptake (Enterococcus faecalis [11]): Active

Structure (SMILES): CCCS(=O)(=O)N(CC)c1cccc2/c(=N\CC)cc3sc4cc(N(CC)CC)ccc4nc-3c12.Cl
- Drug uptake (Escherichia coli [1]): Active
- Drug uptake (Staphylococcus aureus [2]): Active
- logP at 0.5 h, 100 µM [3]: 2.19
- Drug uptake (Acinetobacter baumannii [4]): Active
- Activity (Enterococcus faecalis [5]): Toxic
- Activity (Staphylococcus aureus [6]): Toxic
- Activity (Escherichia coli [13]): inactive
- Activity (Acinetobacter baumannii [14]): inactive
- log10cfu (Enterococcus faecalis [7]): >5
- log10cfu (Staphylococcus aureus [8]): 4
- Activity [9]: Active
- Activity [10]: Active
- Drug uptake (Enterococcus faecalis [11]): Active

Structure (SMILES): CC/N=c1/cc2sc3cc(N(CC)CC)ccc3nc-2c2ccccc12.Cl
- Drug uptake (Escherichia coli [1]): Active
- Drug uptake (Staphylococcus aureus [2]): Active
- Activity (Staphylococcus aureus [15]): Non-toxic
- logP at 0.5 h, 100 µM [3]: 2.87
- Drug uptake (Acinetobacter baumannii [4]): Active
- Activity (Escherichia coli [16]): Toxic
- Activity (Acinetobacter baumannii [17]): Toxic
- Activity (Enterococcus faecalis [18]): Toxic
- log10cfu (Escherichia coli [13]): >6
- log10cfu (Acinetobacter baumannii [14]): >6
- log10cfu (Enterococcus faecalis [7]): >6
- log10cfu (Staphylococcus aureus [8]): >6
- Activity [9]: Active
- Activity [10]: Active
- Drug uptake (Enterococcus faecalis [11]): Active

Structure (SMILES): CC/N=c1/cc2sc3cc(N(CC)CC)ccc3nc-2c2c(NC(C)=O)cccc12.Cl
- logP at 0.5 h, 100 µM [3]: 1.36
- Activity (Escherichia coli [19]): Toxic
- Activity (Acinetobacter baumannii [12]): Toxic
- Activity (Escherichia coli [13]): inactive
- Activity (Acinetobacter baumannii [14]): inactive
- Activity [9]: Active
- Activity [10]: Active

Structure (SMILES): CCCS(=O)(=O)N(CC)c1cccc2c3nc4ccc(N(CC)CC)cc4sc-3c/c(=N\CC)c12.Cl
- Drug uptake (Escherichia coli [1]): Active
- Drug uptake (Staphylococcus aureus [2]): Active
- logP at 0.5 h, 100 µM [3]: 2.45
- Drug uptake (Acinetobacter baumannii [4]): Active
- Activity (Escherichia coli [19]): Toxic
- Activity (Acinetobacter baumannii [12]): Non-toxic
- Activity (Enterococcus faecalis [5]): Non-toxic
- Activity (Staphylococcus aureus [6]): Non-toxic
- Activity (Escherichia coli [13]): inactive
- Activity (Acinetobacter baumannii [14]): inactive
- log10cfu (Staphylococcus aureus [8]): >5
- Activity [9]: Active
- Activity [10]: Active
- Drug uptake (Enterococcus faecalis [11]): Active
